Shown are actives, neighbours in structure and some others; about 4.4% of the full set was active somewhere.
MPTP block: permeability transition pore inhibition; isolated mouse mitochondria, Ca2+ swelling absorbance, 30 min; inhibition, % at 10 µM; actives 1.4% (n = 360,000);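 active means inhibition of 50% or more, scaled per plate between neutral and stimulator controls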
EBI2 block: blocks human EBI2 receptor beta-arrestin signaling | P32249 | EBI2 beta-arrestin recruitment, luminescence, 7a,25-OHC stimulated | inhibition, % at 5 µM | actives 0.81% (n = 360,000); in the data active means inhibition above about 38%;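 further: enzyme fragment complementation signal reports receptor beta-arrestin coupling in cells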
SENP1 FRET inh: inhibitors of human SENP1 SUMO protease catalytic domain; recombinant SENP1 catalytic domain, CyPet-SUMO1-YPet FRET cleavage; inhibition, % at 10 µM; actives 0.21% (n = 360,000); AID 624204;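 active means inhibition at least 30% at 10 µM, raw YFP signal under a set limit, fluorescence ratio 0.5 to 1.5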
Target sequence (Q9P0U3 419-644 limits assumed): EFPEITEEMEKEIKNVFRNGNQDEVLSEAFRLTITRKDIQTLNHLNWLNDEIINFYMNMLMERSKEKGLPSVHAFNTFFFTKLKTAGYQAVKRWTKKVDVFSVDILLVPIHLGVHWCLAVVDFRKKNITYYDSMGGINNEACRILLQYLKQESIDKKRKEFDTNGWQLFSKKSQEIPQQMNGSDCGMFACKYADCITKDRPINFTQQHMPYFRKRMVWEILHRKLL
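Test system: hSENP1 catalytic domain, recombinant; Amount: 20 pM final SENP1 enzyme; Medium: Tris pH 8 buffer plus EDTA, NaCl, BME, BSA, NP40, catalase; Schedule: 50 min enzyme reaction, room temperature, light-protected; Technique: FRET fluorescence in CFP and YFP emission channels; Controls: no-enzyme wells low, DMSO-plus-enzyme wells high control.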
NR3A LBD binder: modulates the human NR3A ligand-binding domain; NR3A LBD differential scanning fluorimetry, Tm shift; 0% = protein alone, 100% = glycine-bound protein; Tm shift relative to glycine control, % at 25 µM; actives 2.5% (n = 340,000); AID 1259313;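 active means melting temperature shift of at least 10% of the positive control shift, at one fixed dose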
Of the large screens only hits and unclear results are named; the others gave an inactive call.

O=C(Nc1ccc2nc(-c3cccs3)[nH]c2c1)c1ccco1	NR3A LBD binder 13.6
CCNC(=S)Nc1cccc(NC(=O)c2ccccc2O)c1	NR3A LBD binder 11
Cc1cccc(C(=O)Nc2ccc(NC(=O)c3ccccc3)cc2)c1	none
COc1ccc(CNc2ncnc3c2[nH]c2cc(OC)c(OC)cc23)cc1	none
O=C(CC1S/C(=N/N=C/c2cccs2)NC1=O)Nc1ccc(Cl)c(Cl)c1 (stereo not drawn)	NR3A LBD binder 28
S=C(NCc1ccncc1)Nc1ccccc1	none
C/C(=N\N=C1\NC(=O)C(CC(=O)Nc2ccc(C)c(Cl)c2)S1)C(C)(C)C (stereo not drawn)	NR3A LBD binder 20
CC(C)(C)NC(=O)/C(=C\C=C\c1ccccc1)NC(=O)c1ccc([N+](=O)[O-])cc1	NR3A LBD binder 15
C=CCOC(=O)c1c(C)nc2cc3c(cc2c1C)OCO3	none
O=[N+]([O-])c1ccccc1Nc1c2ccccc2nc2ccccc12	none
CC(C)C(NC(=O)c1ccc(F)cc1)C(=O)Nc1cccnc1 (stereo not drawn)	none
O=C(CCN1C(=O)S/C(=C\C=C\c2ccccc2)C1=O)Nc1ccc(O)cc1	NR3A LBD binder 13
Cc1cc(C)cc(-n2ncc3c2CCCC3NC(=O)c2ccccc2)c1 (stereo not drawn)	none (no result: NR3A LBD binder)
CC1CCC2(CC1)NC(=O)N(CC(=O)Nc1ccc3[nH]c(=O)[nH]c3c1)C2=O (stereo not drawn)	NR3A LBD binder 19
CC(C)(C)[C@@H]1C=C(C(=O)O)[C@H](c2ccc(Cl)cc2)N1S(=O)(=O)c1ccccc1	none
NS(=O)(=O)c1ccc(NC(=O)COC(=O)c2cn(-c3ccccc3)nc2-c2ccc(F)cc2)cc1	NR3A LBD binder 16
O=C(CN1C(=O)S/C(=C\c2ccc(O)cc2)C1=O)c1ccccc1	NR3A LBD binder 10.1
O=C(CCCN1C(=O)S/C(=C\C=C\c2ccccc2)C1=O)Nc1ccc(C(=O)O)cc1	none
CCOc1ccc(NC(=S)N2CCC(NC(=O)C3CCCCC3)CC2)cc1	none
CN1CCN(C(=O)c2ccc(N3CCCC3=O)cc2)CC1	NR3A LBD binder 333
N#C/C(=C/c1ccc(O)c(O)c1)c1nc2ccccc2[nH]1	NR3A LBD binder 19
Cn1c(NCCN(CCO)CCCc2ccc([N+](=O)[O-])cc2)cc(=O)n(C)c1=O	none
C=C(C)CNC(=S)N/N=C/c1ccco1	none
CC(=O)Nc1ccc2nc(SCC(=O)Nc3ccc(N4CCOCC4)c(Cl)c3)sc2c1	NR3A LBD binder 25
CCCOc1ccc(C(=O)Nn2c(C)nc3ccccc3c2=O)cc1	NR3A LBD binder 11
CCCCOc1ccc(-c2c(C#N)c(N)nc(SCC(N)=O)c2C#N)cc1	NR3A LBD binder 17
O=[N+]([O-])c1cccc(N=Cc2ccccc2)c1	none
COc1ccc2c(c1)c(CC(=O)Nc1cccc(S(N)(=O)=O)c1)c(C)n2C(=O)c1ccc(Cl)cc1	NR3A LBD binder 23
Cc1nnn(-c2nonc2N)c1C(=O)N/N=C/c1cccc2ccccc12	NR3A LBD binder 33.1
CSCC[C@H](N)C(=O)NC[C@H]1O[C@@H](n2cnc3c(N)ncnc32)[C@H](O)[C@@H]1O	none
O=C1/C(=C\c2cc(Cl)c(O)c(Cl)c2)SC(=S)N1Cc1ccccc1	none
CCOC(=O)c1c(N)sc(C(=O)Nc2ccc3c(c2)OCO3)c1C	NR3A LBD binder 28
CC(C)CCNC(=O)c1onc(CSc2ccc(F)cc2)c1C(=O)NCCC(C)C	none
Nc1nonc1-n1nnc(C(=O)N/N=C/c2cccc(O)c2)c1CN1CCCC1	NR3A LBD binder 12
CN1C(=O)/C(=C/C=C2\SCCN2C)N(C)C1=S	none
CC(C)c1c(C(=O)N/N=C/C=C/c2ccccc2)nnn1-c1nonc1N	NR3A LBD binder 17
CC(C)c1c(C(=O)N/N=C/c2ccc3c(c2)OCO3)nnn1-c1nonc1N	NR3A LBD binder 28
Cc1ccc(O)c(NC(=O)C2CC(c3cccc(Br)c3)=NO2)c1 (stereo not drawn)	none
CN(C)C(CNC(=O)C1CCN(S(=O)(=O)c2cc(Cl)ccc2Cl)CC1)Cc1ccccc1 (stereo not drawn)	none
COc1ccc(NC(=O)c2cc3ccccc3[nH]2)cc1	NR3A LBD binder 24
CC(C)(C)C(=O)Cn1c(=N)n(Cc2ccccc2)c2ccccc21	none
Clc1ccc(COn2c(-c3ccc(Cl)cc3)nc3ccccc32)cc1	none
O=C(/C=C/c1ccccc1)c1c[nH]c2ccccc12	NR3A LBD binder 25
CCN(CC)CCn1c(-c2ccc(C)cc2)nc(=S)c2c1CC(C)(C)OC2	NR3A LBD binder 14
